Bioassay records deposited in PubChem by several laboratories.
MEKK3 PB1 HTS – modulators of MEKK3-MEK5 PB1 binding, primary screen, biochemical, wildtype MEKK3, multiplex bead flow cytometry, Alexa488-MEK5; Mitogen-activated protein kinase kinase kinase 3 (Homo sapiens), Q99759; bead-based flow cytometry, Alexa488-MEK5 binding to MEKK3; actives lie on both sides; 0 = blocked by unlabeled MEK5, 100 = vehicle; binding response (% of control), % at 10 µM; 290,000 compounds, 1.4% hits;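 active means binding response more than 3 SD above or below the average of its plate-row segment, actives on both sides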;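 further: Alexa488 bead fluorescence after subtracting the streptavidin-only scavenger bead signal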
Target sequence (Q99759 whole entry, looked up): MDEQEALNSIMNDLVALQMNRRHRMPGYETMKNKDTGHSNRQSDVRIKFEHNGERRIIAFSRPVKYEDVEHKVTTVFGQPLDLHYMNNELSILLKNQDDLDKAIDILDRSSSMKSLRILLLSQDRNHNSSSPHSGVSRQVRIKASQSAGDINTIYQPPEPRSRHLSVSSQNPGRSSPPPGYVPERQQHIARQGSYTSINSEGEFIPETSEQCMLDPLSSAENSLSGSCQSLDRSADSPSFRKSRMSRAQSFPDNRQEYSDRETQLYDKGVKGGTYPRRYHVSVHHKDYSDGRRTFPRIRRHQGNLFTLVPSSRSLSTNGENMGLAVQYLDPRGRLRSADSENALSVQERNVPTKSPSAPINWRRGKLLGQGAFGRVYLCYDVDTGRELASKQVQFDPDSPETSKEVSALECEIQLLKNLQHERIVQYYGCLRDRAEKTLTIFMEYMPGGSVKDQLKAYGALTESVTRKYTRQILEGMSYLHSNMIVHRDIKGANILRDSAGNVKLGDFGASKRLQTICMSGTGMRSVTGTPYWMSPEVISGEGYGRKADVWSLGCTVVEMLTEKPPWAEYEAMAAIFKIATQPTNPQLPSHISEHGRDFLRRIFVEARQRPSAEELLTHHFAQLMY
MEKK2 WT-MEK5 – modulators of MEK5 binding to wildtype MEKK2, primary screen, biochemical, multiplex bead flow cytometry, Alexa488-MEK5; Mitogen-activated protein kinase kinase kinase 2 (Homo sapiens), Q9Y2U5; Alexa488-MEK5 binding to MEKK2 WT; actives lie on both sides; binding response (% of control), % at 10 µM; 290,000 compounds, 1.1% hits; AID 1531, 2009; in the data active means binding response below about 67% or above about 130%
MEKK2mut PB1 HTS – MEK5 binding signal on mutant MEKK2 PB1, primary screen, biochemical, multiplex bead flow cytometry, Alexa488-MEK5. 290,000 compounds, 0.35% hits. percent response, % at 10 µM. Alexa488-MEK5 binding to MEKK2 mutant; in the data active means percent response above about 24%, passing the limit was not always enough
HCV NS3 hel inh – inhibitors of HCV NS3 helicase, primary screen, biochemical, Cy5 molecular beacon fluorescence; AID 1800, 2009; inhibition, % at 10.9 µM; 290,000 compounds, 0.56% hits; Hepatitis C virus NS3 helicase; NS3 helicase DNA unwinding;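 active means inhibition above the mean of all tested compounds plus 3 SD, set per campaign, cut at about 35% in these data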;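 further: 0% = DMSO wells and 100% = thioflavine S control wells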
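Measured by: Cy5 fluorescence, 0 and 60 min reads / Assay system: NS3 helicase fragment of HCV / Control set: low DMSO, high thioflavine S at 110 µM / Times: 1 h reaction at 25 °C, ATP-initiated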
T cruzi inh – inhibitors of intracellular T. cruzi growth, primary screen, luminescence, NIH3T3 host cells | T. cruzi beta-gal in NIH3T3, 90 h | 300,000 compounds, 1.4% hits | inhibition, % (concentration not given with the values);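 active means mean inhibition across valid replicates above about 55%, limit read from the data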;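 further: signal also drops with host cell toxicity which is not excluded here; 0% = plate median of DMSO wells and 100% = zero luminescence signal; higher percent means less beta-gal luminescence so fewer parasites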
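System: Mouse NIH/3T3 fibroblasts infected with β-gal-expressing T. cruzi Tulahuen C4 | Quantity: NIH/3T3 cells, 5,000 per well | Reagent: 5000 reporter trypomastigotes per well | Dosing: Compound pinned at 50 nL/well, DMSO | Schedule: 3 h host attachment, then at least 90 h co-culture | Detection: GalScreen luminescence, 60 min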
FID counter – compounds displacing fluorescent DNA intercalator, primary screen, artefact control for HCV NS3 helicase inhibitor project, biochemical, FID fluorescence. DNA fluorescent intercalator displacement. inhibition, % at 7.9 µM. 290,000 compounds, 0.17% hits. AID 1845, 2009; in the data active means inhibition above about 37%;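 further: 0% = vehicle and 100% = reference compound; higher means more ethidium bromide displaced from hairpin DNA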
MEKK2wt confirm – modulators of MEK5 binding to wildtype MEKK2, confirmation, biochemical, single concentration, multiplex bead flow cytometry; Alexa488-MEK5 binding to MEKK2 WT; actives lie on both sides; 5,900 compounds, 2.4% hits; AID 1892, 2009; binding response (% of control), % at 10 µM; shares compounds with MEKK3 PB1 HTS; in the data active means binding response below about 16% or above about 210%; inactive means in between
MEKK2mut-MEK5 – mutant MEKK2 PB1-MEK5 binding signal retest – biochemical, single concentration, multiplex bead flow cytometry, confirmation. shares compounds with MEKK3 PB1 HTS. Alexa488-MEK5 binding to MEKK2 mutant. percent response, % at 10 µM. 5,900 compounds, 2% hits. AID 1893, 2009; in the data active means percent response mostly above about 71%, no sharp cut-off; inactive means mostly below about 38%;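 further: higher means compound restores mutant binding toward wildtype level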
MEKK3-MEK5 inh – MEKK3 wild-type PB1 binding to MEK5, inhibitors, confirmation, biochemical, bead multiplex flow cytometry, single concentration, wildtype. shares compounds with MEKK3 PB1 HTS. Alexa488-MEK5 binding to MEKK3; active compounds read low. binding response (% of control), % at 10 µM. 5,900 compounds, 1.8% hits;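 active means binding response below 72% of control, or above a set upper limit, though filed actives all read lower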;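 further: 100% = DMSO only wells and 0% = binding blocked by excess unlabeled MEK5; lower values mean stronger disruption of MEK5 binding to MEKK3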
An asterisk follows results filed as active; . = no result given; [ ] = remark or other dose. The list is not random: actives were taken first. Their share in the collection is about 4.1%.

SMILES	MEKK3 PB1 HTS	MEKK2 WT-MEK5	MEKK2mut PB1 HTS	HCV NS3 hel inh	T cruzi inh	FID counter	MEKK2wt confirm	MEKK2mut-MEK5	MEKK3-MEK5 inh
CC1(c2nnc(Cc3ccccc3)o2)CC(c2ccncc2)=NO1 (stereo not drawn)	105	101	3	.	-6	.	.	.	.
Cc1ccc(F)cc1CNC(=O)C1CCC(=O)N(CCCN2CCCC2=O)C1 (stereo not drawn)	101	104	5	-11	-8	-7	.	.	.
CCCc1nc(NCc2ccccc2)c(C#N)c2c1CCCC2	98	98	-2	-11	0	-6	.	.	.
COc1ccc(CC(=O)Nc2cc(C)ccn2)cc1	42*[inhibitor]	56	-15	3	-8	-5	89	1	94
COc1ccc(-n2c(Cc3cccn3C)nnc2SCC(=O)Nc2ccc3c(c2)OCCO3)cc1	106	106	5	14	2	-37	.	.	.
Cc1ccc(C2=NN(S(C)(=O)=O)C(c3cccs3)C2)cc1 (stereo not drawn)	98	95	4	-3	-8	-19	.	.	.
Oc1ccccc1C=NCCN=Cc1ccccc1O	104	93	2	2	-13	3	.	.	.
O=C(CNc1ccccc1)N/N=C/c1ccc2c(c1)OCO2	135*	104	-1	-1	-19	-4	105	5	103
OC(CNCCc1ccc(C(F)(F)F)cc1)COC(c1ccccc1)c1ccccc1 (stereo not drawn)	111	191*	46*	-36	46	36	146	20	97
Cc1ccc(C)c(S(=O)(=O)NCc2ccncc2)c1	137*	128	11	12	1	-1	89	-9	97
O=C(CCCCCN1C(=O)[C@@H]2Cc3ccccc3CN2C1=O)Nc1ccccc1F	95	95	0	31	6	-43	.	.	.
CC(=O)c1cccc(NC(=S)Nc2cccc3ccccc23)c1	104	108	8	13	0	0	.	.	.
CN(C)CCNC(=O)COc1ccc(C23CC4CC(CC(C4)C2)C3)cc1	98	151*	14	-41	68*	38*	124	7	103
O=C(CSc1ccccc1C(=O)NCc1ccccc1)NC1CCCCCCC1	131*	101	0	3	16	-35	101	-5	102
O=C(Cc1ccc(-n2c(=O)[nH]c3ccsc3c2=O)cc1)NCc1cccnc1	139*	109	1	6	-9	-2	103	0	101
COc1ccc2nc3cc(Cl)ccc3c(Nc3cc(CN4CCCC4)c(O)c(CN4CCCC4)c3)c2n1	97	138*	22	-44	59*	103*	138	26	96
CC1Cc2ccccc2N1C(=O)COC(=O)Cc1ccc(F)cc1 (stereo not drawn)	.	.	.	.	1	.	.	.	.
COC(=O)C1(CCSC)NC(c2ccco2)C2C(=O)N(C)C(=O)C21 (stereo not drawn)	2.0*[inhibitor]	1.0*[inhibitor]	-16	5	-7	0	107	1	106
COC(=O)c1ccc(S(=O)(=O)N2Cc3ccccc3C2)cc1	135*	117	1	4	10	-11	101	8	102
CCOC(=O)c1c(C)[nH]c(=S)c(C#N)c1-c1ccc(OC)cc1	122*	108	5	12	-9	-8	98	0	101
CCOc1cc(C2NN=C(c3ccccc3)S2)ccc1OCc1ccc(F)cc1 (stereo not drawn)	0.0*[inhibitor]	0.0*[inhibitor]	-16	2	-1	-1	97	-7	95
CCOC(=O)Cc1csc(NC(=O)c2csc(C)c2)n1	103	106	4	4	18	-6	.	.	.
CN1CCN(CCCNC(=O)c2cc3c(-c4ccc(Cl)cc4)nn(C)c3s2)CC1	108	180*	17	-74	32	29	150	25	103
CC(=O)Nc1ccc(NC(=O)CSc2nnc(-c3ccco3)o2)cc1	129*	112	1	3	-2	-6	95	-25	93
Cc1ccc(C)c2[nH]c(=O)c(CN(CCN3CCCC3)C(=O)Nc3cccc(Cl)c3)cc12	110	153*	41*	-73	8	-1	154	35	103
SMILES	MEKK3 PB1 HTS	MEKK2 WT-MEK5	MEKK2mut PB1 HTS	HCV NS3 hel inh	T cruzi inh	FID counter	MEKK2wt confirm	MEKK2mut-MEK5	MEKK3-MEK5 inh
Cc1ccc2c(C)c(C(=O)N3CCC(O)(c4ccccc4)CC3)oc2c1C	104	104	8	-12	23	-32	.	.	.
Fc1cccc(Cl)c1Cn1nnc2c(NCc3ccncc3)ncnc21	104	82	63*	13	-7	-4	104	-4	95
CCOC(=O)c1csc(NC(=O)c2ccc3c(c2)OCCO3)n1	102	99	0	2	2	-9	.	.	.
CC1C=CCC2C(=O)N(c3ccc(OC(=O)c4ccco4)cc3)C(=O)C12 (stereo not drawn)	161*	134	7	6	-1	-21	111	6	106
Cc1cc(C(=O)COc2ccc3ccc(=O)oc3c2)c(C)n1Cc1cccs1	142*	105	0	15	3	-4	96	-4	98
Oc1ccc2nnc3c(Br)cnn3c2c1	98	99	1	16	-13	3	.	.	.
COc1cc(/C=N/NC(=O)Cc2ccccc2)cc([N+](=O)[O-])c1O	98	105	3	3	-4	-2	.	.	.
Cc1nc2ccccn2c1C(=O)Nc1ccc2c(c1)OCCO2	132*	112	7	8	-11	1	105	4	105
